Experimental findings from ChEMBL document CHEMBL1139478, “Piperazinobenzopyranones and phenalkylaminobenzopyranones: potent inhibitors of breast cancer resistance protein (ABCG2)” (J Med Chem, 2005) are described below.

Data set [1] can be described thus: Cytotoxicity against mitoxantrone-sensitive human HCT116 cells at 10 uM assessed as viable cells after 48 hrs. In kind it is cell-based, HCT-116. Particulars: read-out: Activity; call rule not given here. The method, boiled down: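 HCT116/S cells exposed to compound at 10, 1 and 0.1 μM; cell cycle distribution (G0/G1, S, G2/M) and viability by flow cytometry after trypsin/spermine detergent buffer 10 min room temperature, trypsin inhibitor plus ribonuclease A 10 min, then PI 10 min, read immediately.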

The target in data set [2] is T1, Broad substrate specificity ATP-binding cassette transporter ABCG2 (Homo sapiens, UniProt Q9UNQ0).
T1 sequence (Q9UNQ0 whole entry): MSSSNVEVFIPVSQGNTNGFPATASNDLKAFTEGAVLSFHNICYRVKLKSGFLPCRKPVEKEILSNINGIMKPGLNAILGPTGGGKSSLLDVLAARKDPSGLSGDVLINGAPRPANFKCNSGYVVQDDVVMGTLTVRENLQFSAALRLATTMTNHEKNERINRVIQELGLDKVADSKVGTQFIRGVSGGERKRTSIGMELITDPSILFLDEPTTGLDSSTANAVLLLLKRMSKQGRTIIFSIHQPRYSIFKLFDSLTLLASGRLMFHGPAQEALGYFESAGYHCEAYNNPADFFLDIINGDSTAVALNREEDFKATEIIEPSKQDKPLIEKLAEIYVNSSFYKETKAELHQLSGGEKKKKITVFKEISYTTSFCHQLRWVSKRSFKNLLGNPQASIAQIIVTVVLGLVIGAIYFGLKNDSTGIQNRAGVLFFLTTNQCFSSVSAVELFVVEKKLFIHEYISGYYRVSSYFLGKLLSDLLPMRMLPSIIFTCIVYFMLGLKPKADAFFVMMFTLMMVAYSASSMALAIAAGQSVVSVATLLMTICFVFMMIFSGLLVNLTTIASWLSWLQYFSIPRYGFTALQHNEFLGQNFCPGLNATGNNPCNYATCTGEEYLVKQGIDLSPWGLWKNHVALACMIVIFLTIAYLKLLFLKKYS
As to the kind of experiment: Inhibition of BCRP expressed in mitoxantrone-resistant human HCT116 cells assessed as increase in mitoxantrone accumulation at 10 uM after 15 mins. The class given is cell-based. Particulars: hct-116, 0.25 h. In a few lines: (§1)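 HCT116/R cells from ~90% confluent flasks, trypsinized, washed and resuspended at 10^6 cells/mL in serum-free RPMI. Preincubated 15 min at 37 °C with modulator (10 to 0.1 μM final, from 10 mM DMSO stock), then 3 μM mitoxantrone added for 30 min. Stopped with ice-cold PBS, washed; intracellular mitoxantrone by flow cytometry (488 nm excitation, 670 nm band-pass), mean fluorescence intensity in arbitrary units.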

Data set [3] has as its system HCT-116. As to the kind of experiment: Potentiation of mitoxantrone-induced cytotoxicity in mitoxantrone-resistant human HCT116 cells at 10 uM assessed as apoptotic cells after 48 hrs by flow cytometry. The class given is cell-based. Particulars: hct-116, 48 h. In a few lines:
(§2)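 After 24 h attachment, HCT116/R medium replaced with fresh medium holding 1 μM mitoxantrone plus modulator (10, 1, 0.1 μM); 48 h at 37 °C, PBS washes. Dead cells by propidium iodide uptake (2 μg/mL) in unfixed cells, FSC/FL2 flow cytometry; apoptosis by annexin V-FITC/PI staining, 10 min room temperature, flow cytometry; viable, apoptotic and dead percentages reported.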

The subject of data set [4] is HCT-116. As to the kind of experiment: Potentiation of mitoxantrone-induced cytotoxicity in mitoxantrone-resistant human HCT116 cells at 10 uM assessed as dead cells after 48 hrs by flow cytometry. The class given is cell-based. The note with it: hct-116, 48 h. In a few lines:
as §2
(A flow cytometer gives signals particle by particle.)

For data set [5], the target named is T1, Broad substrate specificity ATP-binding cassette transporter ABCG2. As to the kind of experiment: Inhibition of BCRP expressed in mitoxantrone-resistant human HCT116 cells assessed as increase in mitoxantrone accumulation at 1 uM after 15 mins. The class given is cell-based. Particulars: hct-116, 0.25 h. In a few lines: as §1

The structures appear in SMILES notation.

Consider `O=C(NCCc1ccccc1)c1cc(=O)c2c(O)cccc2o1`, for which the viability at 48 h, 10 µM in data set [1] amounted to 60%. Besides, the Fluorescence intensity in data set [2] came out at 282 a.u.
On to `CCCN1CCN(C(=O)c2cc(=O)c3c(O)cccc3o2)CC1`, for which, in data set [2], the Fluorescence intensity was 104 a.u.
Same read-out and setting: then `O=C(c1cc(=O)c2c(O)cccc2o1)N1CCN(CCO)CC1`, with 72 a.u.
Regarding `CC(C)CN1CCN(C(=O)c2cc(=O)c3c(O)cccc3o2)CC1`, the Fluorescence intensity in data set [2] amounted to 92 a.u.
The same measure, in the same setting: for `O=C(c1cc(=O)c2c(O)cccc2o1)N1CCN(CC2CCCCC2)CC1` the value was 92 a.u.
With `CCCCN1CCN(C(=O)c2cc(=O)c3c(O)cccc3o2)CC1`, the values for the Activity in the data set on HCT-116 [3] and with HCT-116 [4] were 27% and 22%, respectively. For the same compound, the viability at 48 h, 10 µM in data set [1] was 60%. For the same compound, the Fluorescence intensity in data set [2] is given as 223 a.u.
Turning to `CCN1CCN(C(=O)c2cc(=O)c3c(O)cccc3o2)CC1`, the Fluorescence intensity in data set [2] stood at 108 a.u.
On the same count and under the same terms, for `CCCCCN1CCN(C(=O)c2cc(=O)c3c(O)cccc3o2)CC1` the value was 225 a.u.
Turning to `COc1ccc(CCNC(=O)c2cc(=O)c3c(O)cccc3o2)cc1`, the Activity in the data set on HCT-116 [3] was 42%; in the data set on HCT-116 [4], 8%; in data set [5], “Active”. For the same compound, the Fluorescence intensity in data set [2] stood at 320 a.u.
Turning to `Cc1ccc(NC(=O)c2ccc(CN3CCN(C)CC3)cc2)cc1Nc1nccc(-c2cccnc2)n1` [IMATINIB], the Fluorescence intensity in data set [2] is recorded as 334 a.u.
On the same count and under the same terms, then `CC(=O)N1CCN(C(=O)c2cc(=O)c3c(O)cccc3o2)CC1`, with 112 a.u.
`CC(C)(C)OC(=O)N1CCN(C(=O)c2cc(=O)c3c(O)cccc3o2)CC1`: the viability at 48 h, 10 µM in data set [1] was 60%. Further, the Fluorescence intensity in data set [2] stood at 179 a.u.
Consider `COc1ccc(CCNC(=O)c2cc(=O)c3c(O)cccc3o2)cc1OC`, for which, in data set [1], the viability at 48 h, 10 µM stood at 60%. Also, the outcome in data set [5] was Active. Also, in data set [2], the Fluorescence intensity was 315 a.u.
Take `O=C(c1cc(=O)c2c(O)cccc2o1)N1CCNCC1`: the Fluorescence intensity in data set [2] was 86 a.u.
The same measure, in the same setting: for `COc1ccc(CNC(=O)c2cc(=O)c3c(O)cccc3o2)cc1OC` the value was 197 a.u.
On the same count and under the same terms, then `COc1ccc2c3c([nH]c2c1)[C@H](C=C(C)C)N1C(=O)[C@@H]2CCCN2C(=O)[C@@H]1C3` [FUMITREMORGIN], with 315 a.u.
